# This is a sample that favours compounds with a hit; in the whole collection about 3.1% have one here.
# H9c2 TAG inh: inhibitors of triacylglycerol accumulation | inhibition, % at 12.5 µM | AID 651582 | actives 0.66% (n = 230,000) | H9c2 cells, Nile Red lipid (TAG) fluorescence; cells loaded with 200 µM oleic acid;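 active = pattern-corrected inhibition of lipid staining of at least 50% with the nuclear-stain viability signal not falling by more than 50%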;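 note: 0% = DMSO wells and 100% = triacsin C control wells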
# CSC inhib: blocks cancer stem cells. cancer stem cell-like cells viability, luminescence. inhibition, % at 7.5 µM. actives 1.1% (n = 300,000). AID 2717; in the data active = inhibition above about 75%; inconclusive = no clear call, values can overlap the other calls; tested in HMLE shEcad cells
# A1 inh: inhibitors of the anti-apoptotic protein A1, read as caspase activation; caspase activation, % (test concentration not listed); actives 0.066% (n = 330,000); MEF A1-2A-BIM cells, Caspase-Glo 3/7 luminescence, 3 h; percent of clofoctol response, vehicle zero;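 active = over half of replicate activation scores above 10%, or exactly half above 10 with the replicate mean above 10; inconclusive = replicate mean below 10 yet half the replicates above 10; inactive = over half of replicates below 10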
# T cruzi repl: blocks replication of Trypanosoma cruzi; T. cruzi beta-gal in NIH3T3, luminescence, 90 h; inhibition, % (no concentration beside the values); actives 1.4% (n = 300,000); AID 1885;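 active = mean inhibition across valid replicates above about 55%, limit read from the data; inconclusive = mean below that limit but half or more replicates reach it; inactive = mean below it, under half of replicates reach it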;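 note: signal also drops with host cell toxicity which is not excluded here; 0% = plate median of DMSO wells and 100% = zero luminescence signal; higher percent means less beta-gal luminescence so fewer parasites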
#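 System: mouse NIH/3T3 fibroblasts infected with β-gal-expressing T. cruzi Tulahuen C4 / Input: NIH/3T3 cells, 5,000 per well / Buffer or medium: Low-serum DMEM with 2% FBS / Probe or stimulus: 5000 reporter trypomastigotes per well / Schedule: ≥90 h infection period, 3 h prior cell attachment / Measured by: GalScreen luminescence, 60 min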
# Calb FLC: affects C. albicans growth with fluconazole; C. albicans CaCi-2 + fluconazole, Alamar Blue growth, 48 h; growth inhibition, % (no concentration beside the values); actives 0.57% (n = 300,000);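 active = growth inhibition above about 58% in most replicates, limit read from the data, passing the limit was not always enough; inconclusive = exactly half the replicates above a set limit; inactive = most replicates below a set limit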;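 note: all wells also contain fluconazole at 8 µg/ml as a sub-toxic cotreatment; 0% = median of DMSO wells and 100% = median of geldanamycin control wells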
# Beta cell apopt: beta cell apoptosis inhibition; protection from apoptosis, % (no concentration beside the values); actives 0.8% (n = 300,000); INS-1E cytokine-induced death, ATP luminescence, 48 h; percent of positive-control rescue, neutral wells zero;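 active = Every replicate reaches about 75%, or at least half do and their mean reaches it too, limit read from the data; inconclusive = At least half of replicates reach the limit but their mean does not; inactive = Under half of replicates reach the limit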;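 note: 0% = cytokine-treated negative control wells and 100% = positive control rescue; higher means more ATP so stronger rescue from cytokine killing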
# Numbers without * were called inactive; ? = inconclusive; . = no result given; ! = not confirmed by another sample.
SMILES,H9c2 TAG inh,CSC inhib,A1 inh,T cruzi repl,Calb FLC,Beta cell apopt
CCN(Cc1ccncc1)C(=O)c1cc(COc2ccc(C)c(C)c2)on1,14,25,0,56*,6,-9
c1ccc(-c2noc(-c3ccc4c(c3)OCO4)n2)nc1,.,95*,-8,-4,0,74
CC(OC(=O)Cc1ccccc1F)C(=O)Nc1ccc(Cl)cn1 (stereo not given),-16,.,.,.,.,.
O=C(N/N=C/c1cnc(N2CCCCC2)s1)c1ccc(C(F)(F)F)cc1,5,20,1,41,-2,104*
CCc1ccc2[nH]c3nc(N/N=C/c4cccc(O)c4)nnc3c2c1,7,98*,0,0,11,-2
Oc1ccccc1/C=N/NC(=S)NC1CC2CC1C1C=CCC21 (stereo not given),7,100*,1,-19,2,28
Cc1ccc(Nc2nc(N3CCOCC3)nc(N3CCOCC3)n2)cc1,.,20,0,29,-2,-9
COc1ccc(Nc2cc(C)nc(NCc3ccccc3)n2)cc1,2,34,0,61*,3,60
CCSc1nc2cc(OC)c(OC)cc2c(=O)n1CCc1ccccc1,.,8,1,33,4,5
CCCNC(=O)c1ccc(CN2CCc3ccccc3C2)cc1,10,-9,1,8,-2,-8
Nc1ccc2nc(SCC(=O)Nc3ccc(N4CCOCC4)c(Cl)c3)sc2c1,.,-1,-1,2,-5,5
CC(C)C[C@H]1CN=C(Nc2ccccc2)N1CCCC1CCCC1,41,25,1,42,-21,38
CCCCn1c(Nc2ccccc2)nc2ccccc21,.,-10,0,-5,2,-3
COc1ccc2nc(SCC(=O)Nc3ccc(S(=O)(=O)N4CCCC4)cc3)c(C#N)cc2c1,.,8,0,28,-1,16
N#Cc1c(C(F)(F)F)cc(-c2ccco2)nc1SCc1ccncc1,-14,7,1,62*,-2,-2
CC(C)(C)c1ccc(Oc2ccc(NC(=O)c3ccco3)cn2)cc1,105,99*,2,-9,7,75*
O=C(CSCc1ccc(Cl)cc1)Nc1cc([N+](=O)[O-])ccc1O,8,38,1,-8,91*,-2
Cc1cc(C)cc(NC(=O)/C(C#N)=C/c2cn(CC(=O)NCc3ccco3)c3ccccc23)c1,12,40,17*,-34,1,101*
Cc1cccc(/C=N/NC(=O)c2ccc3c(c2)OCCO3)c1O,.,-20,2,45,21,94*
Cc1cc(C)c(C)c(S(=O)(=O)N2CCN(c3ccc(O)cc3)CC2)c1C,0,85*,2,7,-39,-8
CC1(C)CC(N=Cc2c(O)n(Cc3ccc4c(c3)OCO4)c(=O)c3ccccc23)CC(C)(C)N1,43,-10,-1,8,88*,2
CCCn1c(=O)c(C(=O)NCCc2ccccc2)c(O)c2ccccc21,.,38,-1,-6,-12,2
Nc1nnnn1/N=C/C(Br)=C/c1ccccc1,-7,122*,?,-16,56,42
CC(C(=O)c1ccccc1)[n+]1cccc(Br)c1 (stereo not given),.,-12,0,-3,75*,-6
O=C(CSc1cc(Cl)ccc1Cl)Nc1ccc(N2CCOCC2)cc1,14,-8,1,.,.,18
SMILES,H9c2 TAG inh,CSC inhib,A1 inh,T cruzi repl,Calb FLC,Beta cell apopt
CCOc1ccc(S(=O)(=O)N(C)CC(=O)NC2CCCC2)cc1,-3,-8,-1,0,0,-6
COc1ccccc1-c1sc2ccccc2c1-c1ccc(OCCN2CCCCC2)cc1,21,.,.,.,.,.
O=S(=O)(Oc1ccc(C(=S)N2CCOCC2)cc1)c1ccc(Cl)cc1,-25,-11,-1,9,-10,6
COc1ccc(NC(=O)c2cc(-c3ccccc3O)n[nH]2)cc1Cl,.,-3,-3,1,7,1
c1ccc(CSC2=NNC(c3ccccn3)S2)cc1 (stereo not given),67*,125*,-1,63*,5,52
O=C1C(=O)c2c(C(=O)c3ccccc3)coc2-c2ccccc21,.,37,0,58*,-12,101*
CCN(CC)S(=O)(=O)c1cccc(NC(=O)CNc2cccc(S(=O)(=O)N3CCCC3)c2)c1,-23,13,-1,7,2,112*
Cc1ccc(Nc2cc(C)nc(NCc3ccccc3)n2)cc1,.,?,0,61*,8,105*
N#Cc1c(N2CCCC2)nc(N)c2c(N)nc(N3CCCC3)cc12,-19,.,1,19,43,80*
COc1cccc(/C=N/NC(=O)CNC(=O)C2COc3ccccc3O2)c1O (stereo not given),-3,.,.,-18,?,.
CCN(CC)S(=O)(=O)c1ccc(C)c(NC(=O)CNc2cccc(S(=O)(=O)N3CCCC3)c2)c1,-19,-6,0,13,0,.
Cc1cc(-c2cc(C(=O)O)c3ccccc3n2)c(C)s1,12,-7,-1,-7,80*,-7
CCCCN(C(=O)CSc1ncn[nH]1)c1c(N)n(Cc2ccccc2)c(=O)[nH]c1=O,-1,-1,0,.,.,-3
C[C@@H]1CN([C@H](C)CO)C(=O)Cc2cc(NS(=O)(=O)c3ccc(Cl)cc3)ccc2O[C@H]1CN(C)Cc1ccc(C(F)(F)F)cc1,13,105*,1,.,.,-8
Cc1nn(C(C)C(=O)N2CCCC2)c(=O)c2nn(-c3ccccc3)c(C)c12 (stereo not given),.,-11,-1,56*,1,-2
COc1cccc2sc(N(CCCN(C)C)C(=O)c3ccc(S(=O)(=O)N4CCCc5ccccc54)cc3)nc12,6,23,0,17,3,9
O=C(/C=C/c1ccccc1)NCC(=O)N/N=C/c1ccccc1[N+](=O)[O-],.,1,0,26,-1,-4
Oc1[nH]c(N=C2N=c3ccccc3=N2)c2ccccc12,.,51,-4,51,64,113*
O=C(NC(=O)N1CCN(c2cccc(Cl)c2)CC1)c1ccc(Cl)cc1,14,110*,-1,-4,4,-3
C/C(=N/NC(=O)c1ccco1)c1ccc(Br)s1,4,-9,-2,-10,4,2
O=C(Nc1cccc(-c2csc(-c3ccccc3)n2)c1)c1cccs1,.,192*,0,38,19,2
